Measured values as given in ChEMBL document CHEMBL2040794, “Synthesis and structure-activity analysis of new phosphonium salts with potent activity against African trypanosomes” (J Med Chem, 2012).

Tests used:
[1] = system: Trypanosoma brucei rhodesiense; experiment: Antitrypanosomal activity against Trypanosoma brucei rhodesiense STIB900 infected in rat L6 cells after 72 hrs by alamar blue assay; type: functional, organism-based; details: Trypanosoma brucei, STIB900, 72 h
L6 = experiment: Cytotoxicity against rat L6 cells after 72 hrs by alamar blue assay; type: cell-based
[2] = Selectivity index, ratio of EC50 for rat L6 cells to EC50 for Trypanosoma brucei rhodesiense STIB900; type: toxicity, cell-based; details: for selectivity ratio: L6 cells, read-out: Ratio EC50
Procedure, shortened: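 Ratio of EC₅₀ in L6 cells to EC₅₀ against T. b. rhodesiense STIB900, both from Alamar blue assays.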

[3] = system: Trypanosoma brucei brucei; experiment: Antitrypanosomal activity against wild type Trypanosoma brucei brucei Lister 427 after 3 days by alamar blue assay; type: functional, organism-based
Procedure, shortened: (§1)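 Bloodstream-form T. b. brucei (wild-type s427; TbAT1-KO, made from s427 by TbAT1 deletion; B48, selected from TbAT1-KO in vitro on pentamidine, lacking functional HAPT1). Cells were exposed to compound for 48 h, then resazurin (Alamar blue) was added for a further 24 h. A single fluorescence reading gave EC50.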

[4] = system: Trypanosoma brucei brucei; experiment: Antitrypanosomal activity against diminazene aceturate-resistant TbAT1 gene-deficient Trypanosoma brucei brucei AT1-KO after 3 days by alamar blue assay; type: functional, organism-based; procedure, shortened: as §1
[5] = system: Trypanosoma brucei brucei; experiment: Resistance factor, ratio of EC50 for diminazene aceturate-resistant TbAT1 gene-deficient Trypanosoma brucei brucei AT1-KO to EC50 for wild type Trypanosoma brucei brucei Lister 427; type: functional
Procedure, shortened: (§2)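 Resistance factor is the EC50 in the resistant line (TbAT1-KO or B48) divided by the EC50 in wild-type s427. […] Resistant and wild-type EC50s were compared by Student t-test.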

[6] = system: Trypanosoma brucei brucei; experiment: Antitrypanosomal activity against diminazene-, pentamidine-, and melaminophenyl arsenical-resistant HAPT1-deficient Trypanosoma brucei brucei B48 after 3 days by alamar blue assay; type: functional, organism-based; procedure, shortened: as §1
[7] = system: Trypanosoma brucei brucei; experiment: Resistance factor, ratio of EC50 for diminazene-, pentamidine-, and melaminophenyl arsenical-resistant HAPT1-deficient Trypanosoma brucei brucei B48 to EC50 for wild type Trypanosoma brucei brucei Lister 427; type: functional; procedure, shortened: as §2
[8] = Cytotoxicity against human HEK cells after 3 days by alamar blue assay; type: cell-based, HEK293; details: Homo sapiens, HEK293, 72 h
Procedure, shortened: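 Human embryonic kidney cells tested by resazurin (Alamar blue) assay: 48 h with compound, then 24 h more after dye addition, single reading; EC₅₀ derived.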

[9] = Selectivity index, ratio of EC50 for human HEK cells to EC50 for wild type Trypanosoma brucei brucei Lister 427; type: toxicity, cell-based, HEK293; details: HEK cells, read-out: Ratio EC50
Procedure, shortened: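 Ratio of EC₅₀ in HEK cells to EC₅₀ in wild-type T. b. brucei s427, both from resazurin assays.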

[10] = Trypanosoma brucei, Lister 427, 72 h
[11] = Trypanosoma brucei, AT1-KO, 72 h

| SMILES | EC50 [1] | EC50 (L6; Rattus norvegicus, L6, 72 h) | selectivity ratio [2] | EC50 [3, 10] | EC50 [4, 11] | Ratio EC50 [5] | EC50 ([6]; Trypanosoma brucei, B48, 72 h) | Ratio EC50 [7] | EC50 [8] | selectivity ratio [9] | EC50 (L6; l6) | Ratio EC50 ([2]; l6) | EC50 [3] | EC50 [4] | EC50 [6] |
| --- | --- | --- | --- | --- | --- | --- | --- | --- | --- | --- | --- | --- | --- | --- | --- |
| COc1ccccc1[P+](Cc1ccc(C(=O)c2ccc(C[P+](c3ccccc3OC)(c3ccccc3OC)c3ccccc3OC)cc2)cc1)(c1ccccc1OC)c1ccccc1OC.[Br-].[Br-] | 200 nM | 9000 nM | 45 | 110 nM | 160 nM | 1.5 | 80 nM | 0.7 | 131000 nM | 1180 | – | – | – | – | – |
| CCC[P+](Cc1ccc(Oc2ccc(C[P+](CCC)(c3ccccc3)c3ccccc3)cc2)cc1)(c1ccccc1)c1ccccc1.[Br-].[Br-] | 567 nM | 2900 nM | 5 | 250 nM | 280 nM | 1.1 | 300 nM | 1.2 | 233000 nM | 914 | – | – | – | – | – |
| Cc1ccc([P+](CCc2ccc(CCCc3ccc(CC[P+](c4ccc(C)cc4)(c4ccc(C)cc4)c4ccc(C)cc4)cc3)cc2)(c2ccc(C)cc2)c2ccc(C)cc2)cc1.[Cl-].[Cl-] | 73 nM | 645 nM | 8.8 | 77 nM | 43 nM | 0.6 | 48 nM | 0.6 | 5600 nM | 73 | – | – | – | – | – |
| CC[P+](Cc1ccc(C(=O)c2ccc(C[P+](CC)(c3ccccc3)c3ccccc3)cc2)cc1)(c1ccccc1)c1ccccc1.[Br-].[Br-] | 554 nM | > 113000 nM | > 204 | 970 nM | 2100 nM | 2.2 | 1760 nM | 1.8 | > 300000 nM | > 300 | – | – | – | – | – |
| Cc1cccc([P+](Cc2ccc(Oc3ccccc3)cc2)(c2cccc(C)c2)c2cccc(C)c2)c1.[Br-] | 14 nM | 870 nM | 62 | 28 nM | 21 nM | 0.8 | 17 nM | 0.6 | 24500 nM | 876 | – | – | – | – | – |
| Cc1ccc([P+](Cc2ccc(CCc3ccc(C[P+](c4ccc(C)cc4)(c4ccc(C)cc4)c4ccc(C)cc4)cc3)cc2)(c2ccc(C)cc2)c2ccc(C)cc2)cc1.[Br-].[Br-] | 84 nM | – | – | – | – | 1 | – | 1 | 32400 nM | 213 | 656 nM | 7.8 | 150 nM | 150 nM | 150 nM |
| [Br-].[Br-].c1ccc2c([P+](Cc3ccc(Oc4ccc(C[P+](c5cccc6ccccc56)(c5cccc6ccccc56)c5cccc6ccccc56)cc4)cc3)(c3cccc4ccccc34)c3cccc4ccccc34)cccc2c1 | 384 nM | 3450 nM | 9 | 160 nM | 140 nM | 0.9 | 128 nM | 0.8 | 114000 nM | 722 | – | – | – | – | – |
| COc1ccc([P+](Cc2ccc(C(=O)c3ccc(C[P+](c4ccc(OC)cc4)(c4ccc(OC)cc4)c4ccc(OC)cc4)cc3)cc2)(c2ccc(OC)cc2)c2ccc(OC)cc2)cc1.[Br-].[Br-] | 290 nM | 11800 nM | 40 | 320 nM | 520 nM | 1.6 | 230 nM | 0.7 | 172000 nM | 529 | – | – | – | – | – |
| [Br-].[Br-].c1ccc2c([P+](Cc3ccc(Cc4ccc(C[P+](c5cccc6ccccc56)(c5cccc6ccccc56)c5cccc6ccccc56)cc4)cc3)(c3cccc4ccccc34)c3cccc4ccccc34)cccc2c1 | 299 nM | 3430 nM | 12 | 140 nM | 170 nM | 1.3 | 140 nM | 1 | 163000 nM | 1210 | – | – | – | – | – |
| O=C(c1ccc(C[P+](c2ccccc2)(c2ccccc2)c2ccccn2)cc1)c1ccc(C[P+](c2ccccc2)(c2ccccc2)c2ccccn2)cc1.[Br-].[Br-] | 607 nM | 14600 nM | 24 | 700 nM | 1430 nM | 2 | 1330 nM | 1.9 | > 300000 nM | > 400 | – | – | – | – | – |
| O=C(c1ccc(C[P+](c2cccs2)(c2cccs2)c2cccs2)cc1)c1ccc(C[P+](c2cccs2)(c2cccs2)c2cccs2)cc1.[Br-].[Br-] | 290 nM | 16600 nM | 58 | 330 nM | 520 nM | 1.6 | 330 nM | 1 | 260000 nM | 785 | – | – | – | – | – |
| CCC[P+](Cc1ccc(Cc2ccc(C[P+](CCC)(c3ccccc3)c3ccccc3)cc2)cc1)(c1ccccc1)c1ccccc1.[Br-].[Br-] | 799 nM | 3270 nM | 4.1 | 373 nM | 400 nM | 1.1 | 430 nM | 1.1 | > 300000 nM | > 800 | – | – | – | – | – |
| O=C(c1ccc(C[P+](Cc2ccccc2)(c2ccccc2)c2ccccc2)cc1)c1ccc(C[P+](Cc2ccccc2)(c2ccccc2)c2ccccc2)cc1.[Br-].[Br-] | 480 nM | 32000 nM | 67 | 810 nM | 1020 nM | 1.3 | 1030 nM | 1.3 | > 300000 nM | > 370 | – | – | – | – | – |
| CC(C)[P+](Cc1ccc(Oc2ccc(C[P+](c3ccccc3)(c3ccccc3)C(C)C)cc2)cc1)(c1ccccc1)c1ccccc1.[Br-].[Br-] | 585 nM | 5000 nM | 8.6 | 330 nM | 330 nM | 1 | 330 nM | 1 | > 300000 nM | > 900 | – | – | – | – | – |
| CCCC[P+](CCCC)(CCCC)Cc1ccc(C(=O)c2ccc(C[P+](CCCC)(CCCC)CCCC)cc2)cc1.[Br-].[Br-] | 355 nM | 112000 nM | 315 | 480 nM | 1320 nM | 2.7 | 1630 nM | 3.4 | > 300000 nM | > 620 | – | – | – | – | – |
| C[P+](C)(Cc1ccc(CCc2ccc(C[P+](C)(C)c3ccccc3)cc2)cc1)c1ccccc1.[Br-].[Br-] | 1200 nM | 48600 nM | 40 | 2590 nM | 2620 nM | 1 | 1800 nM | 0.5 | > 300000 nM | > 110 | – | – | – | – | – |
| Cc1ccc([P+](Cc2ccc(C(=O)c3ccccc3)cc2)(c2ccccc2)c2ccccc2)cc1.[Br-] | 267 nM | 7720 nM | 29 | 150 nM | 150 nM | 1 | 100 nM | 0.7 | 76800 nM | 504 | – | – | – | – | – |
